Data from ChEMBL document CHEMBL1255336, “Single-dose safety and pharmacokinetics of ST-246, a novel orthopoxvirus egress inhibitor” (Antimicrob Agents Chemother, 2008).

Columns and labels:
[1] = AUClast in fasting healthy human at 500 mg, po administered as single dose measured after 48 hrs; format: ADME, organism-based; design: dose 500 mg, time < 48 hr, route oral; settings: plasma
How it was run: (§1)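 Randomised placebo-controlled single oral dose in healthy subjects (8 active, 2 placebo per group); groups 1–3 fasting, group 4 nonfasting. Plasma sampled predose to 48 h (groups 1–3) or 72 h (group 4), centrifuged 4°C, stored –70°C. LC-MS/MS with analog internal standard. Noncompartmental analysis on actual times; Cmax observed; AUC by trapezoid rule, extrapolated with kel; CL = dose/AUC0-∞.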

[2] = AUC(0 to infinity) in fasting healthy human at 2000 mg, po administered as single dose measured after 48 hrs; format: ADME, organism-based; design: dose 2000 mg, time infinity, route oral; settings: plasma; how it was run: as §1
Homo sapiens [3] = assay: Toxicity in fasting healthy human assessed as adverse events at 500 mg, po administered as single dose measured after 48 hrs; format: organism-based; settings: in vivo
How it was run: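 Healthy subjects given single oral dose, 8 active and 2 placebo per group. Safety covered adverse events, vital signs, ECG (day 1 and week 4), hematology, chemistries, urinalysis before and after dosing. Follow-up visits at week 1 and week 4. Cohort safety was reviewed before the next dose group.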

[4] = Tmax in fasting healthy human at 1000 mg, po administered as single dose measured after 48 hrs; format: ADME, organism-based; settings: in vivo
[5] = Apparent oral clearance in fasting healthy human at 2000 mg, po administered as single dose measured after 48 hrs; format: ADME, organism-based; settings: in vivo
How it was run: (§2)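 Healthy volunteers, 8 per group on active drug (2 placebo), single fasting oral dose. Venous plasma drawn predose and 0.5–12, 24, 48 h postdose, kept at –70°C, assayed by validated LC-MS/MS with analog internal standard. Noncompartmental analysis on actual times; Tmax observed directly; kel by log-linear regression of ≥3 terminal points; CL = dose/AUC0-∞. Median values.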

Homo sapiens [6] = assay: Toxicity in fasting healthy human assessed as neutropenia at 1000 mg, po administered as single dose measured after 48 hrs; format: organism-based; settings: in vivo
How it was run: (§3)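 Randomized, placebo-controlled single oral dose in healthy adults, groups of 10 (8 drug, 2 placebo), dose escalated after safety review. Fasting groups got 500, 1,000 or 2,000 mg; one group got 1,000 mg fed. Treatment-emergent adverse events, vital signs, hematology, chemistries, urinalysis and ECG were recorded through day 1 and follow-up at weeks 1 and 4. Drug relation was judged blinded.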

[7] = Cmax in fasting healthy human at 500 mg, po administered as single dose measured after 48 hrs; format: ADME, organism-based; design: dose 500 mg, route oral; settings: in vivo; how it was run: as §1
Homo sapiens [8] = assay: Toxicity in fasting healthy human assessed as feeling abnormal at 500 mg, po administered as single dose measured after 48 hrs; format: organism-based; settings: in vivo; how it was run: as §3
[9] = Plasma clearance in fasting healthy human at 1000 mg, po administered as single dose measured after 48 hrs; format: ADME, organism-based; how it was run: as §1
[10] = Apparent Cmax in nonfasting healthy human at 1000 mg, po administered as single dose measured after 72 hrs; format: ADME, organism-based; design: dose 1000 mg, route oral; settings: in vivo; how it was run: as §1
[11] = Tmax in nonfasting healthy human at 1000 mg, po administered as single dose measured after 72 hrs; format: ADME, organism-based; settings: in vivo
How it was run: (§4)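 Healthy volunteers (8 active, 2 placebo) given a single 1,000 mg oral dose in the fed state. Plasma sampled predose, at 0.5–12 h, 24, 48 and 72 h postdose and analysed by validated LC-MS/MS. Noncompartmental analysis on actual sampling times. Tmax observed directly; t1/2 from kel fitted to ≥3 terminal log-linear points. Median values.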

[12] = AUClast in fasting healthy human at 1000 mg, po administered as single dose measured after 48 hrs; format: ADME, organism-based; design: dose 1000 mg, time < 48 hr, route oral; settings: plasma; how it was run: as §1
[13] = AUClast in nonfasting healthy human at 1000 mg, po administered as single dose measured after 72 hrs; format: ADME, organism-based; design: time < 72 hr, dose 1000 mg, route oral; settings: plasma; how it was run: as §1
[14] = Tmax in fasting healthy human at 500 mg, po administered as single dose measured after 48 hrs; format: ADME, organism-based; settings: in vivo; how it was run: as §2
Homo sapiens [15] = assay: Median half life in fasting healthy human at 1000 mg, po administered as single dose measured after 48 hrs; format: ADME, organism-based; settings: in vivo
[16] = AUC(0 to infinity) in nonfasting healthy human at 1000 mg, po administered as single dose measured after 72 hrs; format: ADME, organism-based; design: dose 1000 mg, time infinity, route oral; settings: plasma; how it was run: as §1
[17] = AUC(0 to infinity) in fasting healthy human at 1000 mg, po administered as single dose measured after 48 hrs; format: ADME, organism-based; design: dose 1000 mg, time infinity, route oral; settings: plasma; how it was run: as §1
[18] = Apparent oral clearance in fasting healthy human at 500 mg, po administered as single dose measured after 48 hrs; format: ADME, organism-based; settings: in vivo; how it was run: as §1
[19] = Terminal half life in fasting healthy human at 500 mg, po administered as single dose measured after 48 hrs; format: ADME, organism-based; settings: in vivo; how it was run: as §2
[20] = Median half life in fasting healthy human at 500 mg, po administered as single dose measured after 48 hrs; format: ADME, organism-based; settings: in vivo; how it was run: as §2
[21] = Terminal half life in fasting healthy human at 2000 mg, po administered as single dose measured after 48 hrs; format: ADME, organism-based; settings: in vivo; how it was run: as §2
[22] = Cmax in fasting healthy human at 2000 mg, po administered as single dose measured after 48 hrs; format: ADME, organism-based; design: dose 2000 mg, route oral; settings: in vivo; how it was run: as §1
[23] = Terminal half life in fasting healthy human at 1000 mg, po administered as single dose measured after 48 hrs; format: ADME, organism-based; settings: in vivo; how it was run: as §2
Homo sapiens [24] = assay: Toxicity in healthy human assessed as adverse events at 1000 mg, po administered as single dose measured after 72 hrs; format: organism-based; settings: in vivo; how it was run: as §3
[25] = Plasma clearance in nonfasting healthy human at 1000 mg, po administered as single dose measured after 72 hrs; format: ADME, organism-based; how it was run: as §1
Homo sapiens [26] = assay: Toxicity in healthy human assessed as headache at 1000 mg, po administered as single dose measured after 72 hrs; format: organism-based; settings: in vivo; how it was run: as §3
[27] = Cmax in nonfasting healthy human at 1000 mg, po administered as single dose measured after 72 hrs; format: ADME, organism-based; design: dose 1000 mg, route oral; settings: in vivo; how it was run: as §1
[28] = AUC(0 to infinity) in fasting healthy human at 500 mg, po administered as single dose measured after 48 hrs; format: ADME, organism-based; design: dose 500 mg, route oral, time infinity; settings: plasma; how it was run: as §1
[29] = Cmax in fasting healthy human at 1000 mg, po administered as single dose measured after 48 hrs; format: ADME, organism-based; design: dose 1000 mg, route oral; settings: in vivo; how it was run: as §1
Homo sapiens [30] = assay: Toxicity in fasting healthy human assessed as headache at 500 mg, po administered as single dose measured after 48 hrs; format: organism-based; settings: in vivo; how it was run: as §3
[31] = Tmax in fasting healthy human at 2000 mg, po administered as single dose measured after 48 hrs; format: ADME, organism-based; settings: in vivo; how it was run: as §2
Homo sapiens [32] = assay: Toxicity in fasting healthy human assessed as adverse events at 1000 mg, po administered as single dose measured after 48 hrs; format: organism-based; settings: in vivo; how it was run: as §3
[33] = Terminal half life in nonfasting healthy human at 1000 mg, po administered as single dose measured after 72 hrs; format: ADME, organism-based; settings: in vivo; how it was run: as §4
Homo sapiens [34] = assay: Toxicity in fasting healthy human assessed as constipation at 1000 mg, po administered as single dose measured after 48 hrs; format: organism-based; settings: in vivo; how it was run: as §3
[35] = Apparent oral clearance in fasting healthy human at 1000 mg, po administered as single dose measured after 48 hrs; format: ADME, organism-based; settings: in vivo; how it was run: as §1
Homo sapiens [36] = assay: Toxicity in fasting healthy human assessed as back pain at 500 mg, po administered as single dose measured after 48 hrs; format: organism-based; settings: in vivo; how it was run: as §3
[37] = Apparent oral clearance in nonfasting healthy human at 1000 mg, po administered as single dose measured after 72 hrs; format: ADME, organism-based; settings: in vivo; how it was run: as §1
[38] = Plasma clearance in fasting healthy human at 2000 mg, po administered as single dose measured after 48 hrs; format: ADME, organism-based; how it was run: as §1
[39] = AUClast in fasting healthy human at 2000 mg, po administered as single dose measured after 48 hrs; format: ADME, organism-based; design: time < 48 hr, dose 2000 mg, route oral; settings: plasma; how it was run: as §1
[40] = Median half life in fasting healthy human at 2000 mg, po administered as single dose measured after 48 hrs; format: ADME, organism-based; settings: in vivo; how it was run: as §2
[41] = Plasma clearance in fasting healthy human at 500 mg, po administered as single dose measured after 48 hrs; format: ADME, organism-based; how it was run: as §1

`O=C(NN1C(=O)[C@@H]2[C@@H]3C=C[C@@H]([C@H]4C[C@@H]34)[C@@H]2C1=O)c1ccc(C(F)(F)F)cc1` [TECOVIRIMAT] gave an AUC(0-t) at 48 h [1] of 9880 ng·h/mL, an AUC(0-inf) [2] of 25700 ng·h/mL and an Activity (Homo sapiens [3]) of 25%. The Tmax [4] was 3 h, the CL/F [5] was 1320 mL/min and the Activity (Homo sapiens [6]) was 12.5%. It also gave a Cmax [7] of 934 ng/mL, an Activity (Homo sapiens [8]) of 12.5% and a CL/F [9] of 838 mL/min. For the same molecule, the Cmax [10] was 3120 ng/mL, the Tmax [11] was 5 h and the AUC(0-t) at 48 h [12] was 21100 ng·h/mL. The AUC(0-t) at 72 h [13] was 34100 ng·h/mL, the Tmax [14] was 2 h and the t1/2 (Homo sapiens [15]) was 19.8 h. The AUC(0-inf) [16] was 35900 ng·h/mL, the AUC(0-inf) [17] was 24900 ng·h/mL and the CL/F [18] was 883 mL/min. The half-life [19] was 1560 min, the half-life [20] was 1250 min and the half-life [21] was 1320 min. For the same molecule, the Cmax [22] was 2550 ng/mL, the half-life [23] was 2400 min and the Activity (Homo sapiens [24]) was 12.5%. For the same molecule, the CL/F [25] was 513 mL/min, the Activity (Homo sapiens [26]) was 12.5% and the Cmax [27] was 2930 ng/mL. For the same molecule, the AUC(0-inf) [28] was 9810 ng·h/mL, the Cmax [29] was 1810 ng/mL and the Activity (Homo sapiens [30]) was 12.5%. It also gave a Tmax [31] of 3 h, an Activity (Homo sapiens [32]) of 12.5% and a half-life [33] of 1020 min. The Activity (Homo sapiens [34]) was 12.5%, the CL/F [35] was 817 mL/min and the Activity (Homo sapiens [36]) was 12.5%. For the same molecule, the CL/F [37] was 500 mL/min, the CL/F [38] was 1290 mL/min and the AUC(0-t) at 48 h [39] was 24500 ng·h/mL. For the same molecule, the half-life [40] was 1130 min and the CL/F [41] was 860 mL/min.
